Assay results: ChEMBL document CHEMBL1821687, “Discovery, synthesis, and biological evaluation of novel SMN protein modulators” (J Med Chem, 2011)

How the values were obtained:
Brain [1] = assay: Drug level in Swiss albino mouse brain at 30 mg/kg, po after 2 hrs; format: ADME, organism-based; parameters: dose 30 mg/kg, route oral; details: in vivo
Summary of the method: (§1)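 Male Swiss Albino mice received a single 30 mg/kg oral gavage dose. Compound levels were measured in plasma and brain over time, and PK parameters were derived from the concentration–time data.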

Brain [2] = assay: Drug level in Swiss albino mouse brain at 30 mg/kg, po after 1 hr; format: ADME, organism-based; parameters: dose 30 mg/kg, route oral; details: in vivo; summary of the method: as §1
Brain [3] = assay: Drug level in Swiss albino mouse brain at 30 mg/kg, po after 0.5 hr; format: ADME, organism-based; parameters: dose 30 mg/kg, route oral; details: in vivo; summary of the method: as §1
Brain [4] = assay: Drug level in Swiss albino mouse brain at 30 mg/kg, po after 0.25 hr; format: ADME, organism-based; parameters: dose 30 mg/kg, route oral; details: in vivo; summary of the method: as §1
Brain [5] = assay: Drug level in Swiss albino mouse brain at 30 mg/kg, po after 0.083 hr; format: ADME, organism-based; parameters: dose 30 mg/kg, route oral; details: in vivo
[6] = Plasma concentration in Swiss albino mouse at 30 mg/kg, po after 24 hrs; format: ADME, organism-based; parameters: dose 30 mg/kg, route oral; summary of the method: as §1
[7] = Plasma concentration in Swiss albino mouse at 30 mg/kg, po after 12 hrs; format: ADME, organism-based; parameters: dose 30 mg/kg, route oral; summary of the method: as §1
[8] = Plasma concentration in Swiss albino mouse at 30 mg/kg, po after 8 hrs; format: ADME, organism-based; parameters: dose 30 mg/kg, route oral; summary of the method: as §1
[9] = Plasma concentration in Swiss albino mouse at 30 mg/kg, po after 4 hrs; format: ADME, organism-based; parameters: dose 30 mg/kg, route oral; summary of the method: as §1
[10] = Plasma concentration in Swiss albino mouse at 30 mg/kg, po after 2 hrs; format: ADME, organism-based; parameters: dose 30 mg/kg, route oral; summary of the method: as §1
[11] = Plasma concentration in Swiss albino mouse at 30 mg/kg, po after 1 hr; format: ADME, organism-based; parameters: dose 30 mg/kg, route oral; summary of the method: as §1
[12] = Plasma concentration in Swiss albino mouse at 30 mg/kg, po after 0.5 hrs; format: ADME, organism-based; parameters: dose 30 mg/kg, route oral; summary of the method: as §1
[13] = Plasma concentration in Swiss albino mouse at 30 mg/kg, po after 0.25 hrs; format: ADME, organism-based; parameters: dose 30 mg/kg, route oral; summary of the method: as §1
[14] = Plasma concentration in Swiss albino mouse at 30 mg/kg, po after 0.083 hrs; format: ADME, organism-based; parameters: dose 30 mg/kg, route oral
Caco-2 [15] = assay: Apparent permeability from basolateral side to apical side of human Caco2 cells at 10 uM; format: ADME, cell-based; details: caco-2, 10 µM
Caco-2 [16] = assay: Apparent permeability from apical side to basolateral side of human Caco2 cells at 10 uM; format: ADME, cell-based; details: caco-2, 10 µM
Liver = assay: Half-life in mouse liver microsome at 1 uM; format: ADME; details: microsomes
[17] = target: T1, Luciferin 4-monooxygenase (Luciola lateralis, UniProt Q01158); assay: Inhibition of fire fly luciferase; parameters: species or system Aquatica lateralis; details: read-out: IC50
T1 sequence (Q01158 whole entry): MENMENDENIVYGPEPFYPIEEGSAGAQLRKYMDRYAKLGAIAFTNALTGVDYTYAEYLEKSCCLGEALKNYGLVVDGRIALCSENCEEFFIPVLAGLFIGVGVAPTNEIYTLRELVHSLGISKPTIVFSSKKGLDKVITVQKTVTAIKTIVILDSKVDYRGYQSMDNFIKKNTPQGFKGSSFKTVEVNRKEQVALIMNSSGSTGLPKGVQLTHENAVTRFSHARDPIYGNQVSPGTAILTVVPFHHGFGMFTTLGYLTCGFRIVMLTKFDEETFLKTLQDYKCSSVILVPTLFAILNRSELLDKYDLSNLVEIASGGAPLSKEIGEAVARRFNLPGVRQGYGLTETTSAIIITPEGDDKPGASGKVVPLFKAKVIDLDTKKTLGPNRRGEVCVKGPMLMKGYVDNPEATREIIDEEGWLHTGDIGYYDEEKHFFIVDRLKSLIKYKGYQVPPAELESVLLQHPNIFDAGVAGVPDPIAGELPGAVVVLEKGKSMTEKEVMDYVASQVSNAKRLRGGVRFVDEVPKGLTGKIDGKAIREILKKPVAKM

[18] = target: Survival motor neuron protein (Homo sapiens) (UniProt Q16637); assay: Activation of SMN expressed in HEK293 cells assessed as rate of induction by SMN2-promotor driven luciferase reporter gene assay relative to basal level; format: cell-based; parameters: concentration or dose not given beside the values
Summary of the method: (§2)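 HEK-293 cells stably carrying the SMN2 reporter construct, kept in DMEM with 10% FCS, glutamax, pyruvate, pen/strep and 200 µg/mL hygromycin, and assayed without hygromycin. 2,000 cells/well were plated and adhered overnight at 37 °C, 5% CO2. Compounds were added as a 7-point titration, 50 µM to 25 nM final, in 0.46% DMSO, for 30–36 h. OneGlo luminescence was normalized to 4.5 mM sodium butyrate (100%) and DMSO (0%).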

[19] = target: Survival motor neuron protein (Homo sapiens) (UniProt Q16637); assay: Activation of SMN expressed in HEK293 cells assessed as concentration required to reach 50% of maximum luciferase signal by SMN2-promotor driven luciferase reporter gene assay; format: cell-based; summary of the method: as §2
Plasma [20] = assay: Free plasma concentration in Swiss albino mouse at 30 mg/kg, po after 12 hrs; format: ADME, organism-based; parameters: dose 30 mg/kg, route oral; details: in vivo
[21] = target: Survival motor neuron protein (Homo sapiens) (UniProt Q16637); assay: Activation of SMN in human fibroblast cells obtained from type 1 SMA patients assessed as protein punctuate bodies per 100 nuclei at 37 to 1000 nM relative to control; format: cell-based
Plasma [22] = assay: Free plasma concentration in Swiss albino mouse at 30 mg/kg, po after 24 hrs; format: ADME, organism-based; parameters: dose 30 mg/kg, route oral; details: in vivo
[23] = Plasma protein binding in Swiss albino mouse at 30 mg/kg, po; format: ADME, organism-based; parameters: dose 30 mg/kg, route oral; details: read-out: PPB (converted)
Plasma [24] = assay: Free plasma concentration in Swiss albino mouse at 30 mg/kg, po after 0.083 hr; format: ADME, organism-based; parameters: dose 30 mg/kg, route oral; details: in vivo
Plasma [25] = assay: Free plasma concentration in Swiss albino mouse at 30 mg/kg, po after 0.25 hr; format: ADME, organism-based; parameters: dose 30 mg/kg, route oral; details: in vivo
Plasma [26] = assay: Free plasma concentration in Swiss albino mouse at 30 mg/kg, po after 0.5 hr; format: ADME, organism-based; parameters: dose 30 mg/kg, route oral; details: in vivo
Plasma [27] = assay: Free plasma concentration in Swiss albino mouse at 30 mg/kg, po after 1 hr; format: ADME, organism-based; parameters: dose 30 mg/kg, route oral; details: in vivo
Plasma [28] = assay: Free plasma concentration in Swiss albino mouse at 30 mg/kg, po after 2 hrs; format: ADME, organism-based; parameters: dose 30 mg/kg, route oral; details: in vivo
Plasma [29] = assay: Free plasma concentration in Swiss albino mouse at 30 mg/kg, po after 4 hrs; format: ADME, organism-based; parameters: dose 30 mg/kg, route oral; details: in vivo
Plasma [30] = assay: Free plasma concentration in Swiss albino mouse at 30 mg/kg, po after 8 hrs; format: ADME, organism-based; parameters: dose 30 mg/kg, route oral; details: in vivo
[31] = Ratio of AUC in brain to AUC in plasma in Swiss albino mouse at 30 mg/kg, po; format: ADME, organism-based; parameters: dose 30 mg/kg, route oral; details: brain and plasma
Summary of the method: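 Single oral gavage dose of 30 mg/kg given to male Swiss Albino mice; compound concentrations measured in both plasma and brain, from which brain and plasma exposure parameters were derived; animals observed for behavioural disturbance throughout the study.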

Brain [32] = assay: AUC (infinity) in brain of Swiss albino mouse at 30 mg/kg, po; format: ADME, organism-based; parameters: time infinity, dose 30 mg/kg, route oral; details: in vivo; summary of the method: as §1
Brain [33] = assay: AUClast in brain of Swiss albino mouse at 30 mg/kg, po; format: ADME, organism-based; parameters: time 0 - last, dose 30 mg/kg, route oral; details: in vivo; summary of the method: as §1
Brain [34] = assay: Half-life in brain of Swiss albino mouse at 30 mg/kg, po; format: ADME, organism-based; parameters: dose 30 mg/kg, route oral; details: in vivo; summary of the method: as §1
Brain [35] = assay: Cmax in brain of Swiss albino mouse at 30 mg/kg, po; format: ADME, organism-based; parameters: dose 30 mg/kg, route oral; details: in vivo; summary of the method: as §1
Brain [36] = assay: Tmax in brain of Swiss albino mouse at 30 mg/kg, po; format: ADME, organism-based; parameters: dose 30 mg/kg, route oral; details: in vivo; summary of the method: as §1
Plasma [37] = assay: AUClast in plasma of Swiss albino mouse at 30 mg/kg, po; format: ADME, organism-based; parameters: time 0 - last, dose 30 mg/kg, route oral; details: in vivo; summary of the method: as §1
Plasma [38] = assay: AUC (infinity) in plasma of Swiss albino mouse at 30 mg/kg, po; format: ADME, organism-based; parameters: dose 30 mg/kg, route oral, time infinity; details: in vivo; summary of the method: as §1
Plasma [39] = assay: Half-life in plasma of Swiss albino mouse at 30 mg/kg, po; format: ADME, organism-based; parameters: dose 30 mg/kg, route oral; details: in vivo; summary of the method: as §1
Plasma [40] = assay: Cmax in plasma of Swiss albino mouse at 30 mg/kg, po; format: ADME, organism-based; parameters: dose 30 mg/kg, route oral; details: in vivo; summary of the method: as §1
Plasma [41] = assay: Tmax in plasma of Swiss albino mouse at 30 mg/kg, po; format: ADME, organism-based; parameters: dose 30 mg/kg, route oral; details: in vivo; summary of the method: as §1
Brain [42] = assay: Drug level in Swiss albino mouse brain at 30 mg/kg, po after 24 hrs; format: ADME, organism-based; parameters: dose 30 mg/kg, route oral; details: in vivo; summary of the method: as §1
Brain [43] = assay: Drug level in Swiss albino mouse brain at 30 mg/kg, po after 12 hrs; format: ADME, organism-based; parameters: dose 30 mg/kg, route oral; details: in vivo; summary of the method: as §1
Brain [44] = assay: Drug level in Swiss albino mouse brain at 30 mg/kg, po after 8 hrs; format: ADME, organism-based; parameters: dose 30 mg/kg, route oral; details: in vivo; summary of the method: as §1
Brain [45] = assay: Drug level in Swiss albino mouse brain at 30 mg/kg, po after 4 hrs; format: ADME, organism-based; parameters: dose 30 mg/kg, route oral; details: in vivo; summary of the method: as §1

Chain of Survival motor neuron protein (Homo sapiens) (Q16637 whole entry): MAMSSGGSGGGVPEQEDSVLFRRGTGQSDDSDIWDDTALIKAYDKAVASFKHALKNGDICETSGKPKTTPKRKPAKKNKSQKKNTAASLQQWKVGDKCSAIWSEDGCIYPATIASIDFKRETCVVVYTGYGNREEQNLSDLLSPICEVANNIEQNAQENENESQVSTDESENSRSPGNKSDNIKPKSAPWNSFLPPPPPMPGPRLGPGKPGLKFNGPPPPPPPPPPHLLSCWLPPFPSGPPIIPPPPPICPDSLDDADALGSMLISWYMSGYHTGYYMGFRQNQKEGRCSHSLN

O=C(O)C1CCN(c2ncc(-c3ccc4c(c3)OCCCO4)s2)CC1
Drug uptake (Brain [1]): 0.43 µmol/kg | Drug uptake (Brain [2]): 0.59 µmol/kg | Drug uptake (Brain [3]): 1.14 µmol/kg | Drug uptake (Brain [4]): 1.23 µmol/kg | Drug uptake (Brain [5]): 0.48 µmol/kg | concentration at 24 h [6]: 4.36 µM | concentration at 12 h [7]: 4.57 µM | concentration at 8 h [8]: 12.6 µM | concentration at 4 h [9]: 10.8 µM | concentration at 2 h [10]: 16.6 µM | concentration at 1 h [11]: 21 µM | concentration at 0.5 h [12]: 41.1 µM | concentration at 0.25 h [13]: 41.7 µM | concentration at 0.083 h [14]: 44.4 µM | Papp (Caco-2 [15]): 44.1 ×10⁻⁶ cm/s | Papp (Caco-2 [16]): 33.8 ×10⁻⁶ cm/s | t1/2 (Liver): > 1 h | IC50 [17]: 5 nM | Activity [18]: 325% | Activity [19]: 0.012 µM | Cp(f) (Plasma [20]): 0.23 µM | Activity [21]: 80% | Cp(f) (Plasma [22]): 0.22 µM | fraction unbound [23]: 0.051 | Cp(f) (Plasma [24]): 2.26 µM | Cp(f) (Plasma [25]): 2.13 µM | Cp(f) (Plasma [26]): 2.1 µM | Cp(f) (Plasma [27]): 1.07 µM | Cp(f) (Plasma [28]): 0.85 µM | Cp(f) (Plasma [29]): 0.55 µM | Cp(f) (Plasma [30]): 0.64 µM | Kp [31]: 0.028 | AUC (Brain [32]): 3115 ng·h/mL | AUClast (Brain [33]): 2167 ng·h/mL | t1/2 (Brain [34]): 13.69 h | Cmax (Brain [35]): 1.23 µmol/kg | Tmax (Brain [36]): 0.25 h | AUClast (Plasma [37]): 77768 ng·h/mL | AUC (Plasma [38]): 103094 ng·h/mL | t1/2 (Plasma [39]): 11.18 h | Cmax (Plasma [40]): 44.4 µM | Tmax (Plasma [41]): 4.98 min | Drug uptake (Brain [42]): 0.13 µmol/kg | Drug uptake (Brain [43]): 0.13 µmol/kg | Drug uptake (Brain [44]): 0.32 µmol/kg | Drug uptake (Brain [45]): 0.36 µmol/kg
